GRK2 aptamer HTS: human GRK2 inhibition via aptamer displacement. P25098. bead flow cytometry, FAM-aptamer displacement from GRK2. inhibition of aptamer binding, % at 10 µM. 330,000 tested, 0.59% active. AID 488847;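 active means inhibition of aptamer binding above 40%, roughly 3 SD of noise, on plates passing a quality check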;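 further: median bead fluorescence of bound FAM aptamer so fluorescent compounds give negative values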
Beta2AR agonist: agonists of human beta-2 adrenergic receptor inducing internalization | 340,000 tested, 0.43% active | response, % (test concentration not listed) | P07550 | Am2.2-beta2AR cells, FAP receptor internalization, flow cytometry;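 active means response above a set limit, near 3 SD of response in nonfluorescent compounds, cut at about 42% in these data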
Target sequence (P07550 whole entry, looked up): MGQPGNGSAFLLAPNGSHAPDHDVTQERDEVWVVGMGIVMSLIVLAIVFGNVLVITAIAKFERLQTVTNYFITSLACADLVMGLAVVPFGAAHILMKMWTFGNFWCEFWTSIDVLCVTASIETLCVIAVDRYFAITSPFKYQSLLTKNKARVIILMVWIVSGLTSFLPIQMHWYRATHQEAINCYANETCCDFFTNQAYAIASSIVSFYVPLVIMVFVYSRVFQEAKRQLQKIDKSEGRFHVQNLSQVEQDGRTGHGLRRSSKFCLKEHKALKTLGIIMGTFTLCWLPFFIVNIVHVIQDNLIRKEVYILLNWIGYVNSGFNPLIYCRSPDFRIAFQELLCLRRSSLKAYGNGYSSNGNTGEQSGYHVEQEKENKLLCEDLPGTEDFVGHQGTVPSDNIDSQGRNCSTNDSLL
H9c2 TAG inh: triacylglycerol accumulation inhibition; AID 651582; 230,000 tested, 0.66% active; H9c2 cells, Nile Red lipid (TAG) fluorescence; cells loaded with 200 µM oleic acid; inhibition, % at 12.5 µM;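 active means pattern-corrected inhibition of lipid staining of at least 50% with the nuclear-stain viability signal not falling by more than 50%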;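 further: 0% = DMSO wells and 100% = triacsin C control wells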
NTR1 ag: NTR1 (human) agonism. NTR1-U2OS beta-arrestin-GFP spot imaging, agonist mode. activation, % at 20 µM. 330,000 tested, 0.17% active. AID 493036;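 active means activation at or above 40% of the spot to cytoplasm intensity ratio, with at least 20 cells analyzed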;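 further: 0% = DMSO without peptide and 100% = 100 nM NTR1 peptide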
Arrestin-AP2 inh: human beta-arrestin and AP2 interaction inhibition; FITC-arrestin peptide / GST-AP2 beads, flow cytometry; AP2 beta2 appendage carries R879A mutation; inhibition, % at 10 µM; 340,000 tested, 0.31% active; AID 504490;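 active means inhibition above a set limit, near 3 SD of compounds lacking own fluorescence, cut at about 54% in these data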;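 further: plate controls were DMSO wells for no effect and 5 µM unlabelled arrestin peptide for full effect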
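Test system: GST-tagged AP2 beta2-adaptin appendage (R879A) on 4 µm glutathione beads; also added: fluorescein-tagged arrestin peptide at 50 nM final; timing: 12 min plus 1 h, RT; signal: flow cytometry, FL1 (488/535 nm); read-out: percent drop in bead-associated FITC signal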
Lipid droplet: modulators of hepatic lipid droplet formation; AID 1656; inhibition, % at 6.5 µM; AML12 mouse hepatocytes, oleate lipid droplets, BODIPY imaging; 240,000 tested, 0.4% active;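 active means lipid droplet intensity inhibited by at least 50%, with more than 500 cells counted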
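Technique: fluorescence imaging, 20x objective, two fields per well / Assay system: AML12 hepatocytes (mouse) / Measure: % inhibition of lipid droplet signal / Doses: 6.5 µM single-point dosing / Incubation: overnight exposure / Reagent: 100 µM oleic acid challenge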
B2AR ag CP1: agonists of human beta-2 adrenergic receptor. shares compounds with Beta2AR agonist. Am2.2-beta2AR cells, FAP surface receptor, flow cytometry; stronger effect = lower value. percent response (surface receptor), % at 10 µM. 1,100 tested, 25% active;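 active means surface receptor percent response at or below 58%, roughly 3 SD from nonfluorescent compounds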
FAP fluor counter: counter-screen for beta-2AR agonists: fluorescence in Am2.2 cells. 1,100 tested, under 10 active. shares compounds with Beta2AR agonist. calls only at 10 µM. FAP fluorogen flow cytometry, fluorescence counterscreen; stronger effect = lower value;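 active means percent response below a set limit in fluorescence channel 1 and below 50% in channel 8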
An asterisk follows results filed as active; i = inactive; . = not tested or not shown. Most compounds without a hit are left out; they make up all but 2% or so of the library.

SMILES	GRK2 aptamer HTS	Beta2AR agonist	H9c2 TAG inh	NTR1 ag	Arrestin-AP2 inh	Lipid droplet	B2AR ag CP1	FAP fluor counter
Cc1ccc(SCC(=O)Nc2ccc(-c3nnc(-c4ccco4)o3)cc2)cc1	0	82*	.	1	11	.	34*	i
Cc1ccc(-n2c(C)nn(Cc3ccc([N+](=O)[O-])cc3)c2=O)cc1	0	-2	-21	0	4	0	.	.
CC1(C(=O)NS(=O)(=O)Cc2ccccc2)CCN1C(=O)Cc1cc(F)ccc1F (configuration not stated)	.	.	12	.	.	.	.	.
CC(=O)c1ccc(N2CCN(C(=O)c3ccc(Cl)c(NC4=NC5CS(=O)(=O)CC5S4)c3)CC2)cc1 (configuration not stated)	7	1	.	-1	-2	0	.	.
O=C(N/N=C/c1cccc([N+](=O)[O-])c1)c1cccc2cc[nH]c12	0	-1	4	-1	35	2	.	.
Cc1ccccc1C(=O)OC1CCCN(C)C1 (configuration not stated)	0	49*	1	2	17	.	90	i
COc1ccc(NC(=O)c2cccc(N3C(=O)c4cccc([N+](=O)[O-])c4C3=O)c2)cc1	3	-4	15	0	26	1	91	i
COc1ccc(C(CCNCc2ccc(F)cc2)c2ccc(F)cc2)cc1 (configuration not stated)	0	42	-6	18	-2	4	104	i
Cc1ccc(OCc2cc(C(=O)NCc3cnn(-c4cccc(F)c4)c3)no2)cn1	0	97*	.	0	45	-16	16*	i
CC1(C)Cc2c(c(-c3ccco3)nc3sc4c(NCCCO)ncnc4c23)CO1	0	111*	23	5	18	.	26*	i
CC(C)(C)C(=O)Nc1ccccc1N1CCN(c2ccc(F)cc2)CC1	0	67*	.	4	-5	-3	105	i
COc1ccc(C(=O)NCCNC(=O)c2ccc(OC)cc2)cc1	.	-6	22	0	1	.	.	.
COc1ccc(Nc2c[nH]c(=O)[nH]c2=O)cc1	.	9	4	.	12	.	.	.
O=C(Cn1nnc(-c2ccc(Cl)cc2)n1)NC(=O)NC1CCCC1	.	.	3	.	.	.	.	.
O=C(COc1ccc(S(=O)(=O)N2CCCC2)cc1Cl)Nc1ccc2c(c1)OCO2	1	-2	.	3	0	7	118	i
Cc1[nH]c2ccccc2c1C(=O)CSc1nnc(C2CC2)o1	0	-2	-1	-1	-16	.	.	.
CC(C)(C)NCC(=Cc1ccccc1)C(=O)c1ccccc1	.	10	58	.	-10	.	.	.
Cc1cc(S(=O)(=O)N2CCCCC2)ccc1OCC(=O)Nc1ccccc1	1	10	7	1	27	3	102	i
NC(=O)CC(NC(=O)Cc1cccc2ccccc12)c1ccc(NC2CCCCCCC2)c([N+](=O)[O-])c1 (configuration not stated)	4	-1	7	7	25	.	.	.
CC(=O)Nc1ccc(S(=O)(=O)N2CCC(Oc3ccc(-n4cnnn4)cc3)CC2)cc1	3	88*	.	0	-10	10	12*	i
COc1ccc(C(C)(O)c2nc(-c3ccc(F)cc3OC)cs2)cc1 (configuration not stated)	.	.	-16	.	.	.	.	.
O=C(Nc1ccc(Cl)cc1)c1cc(Br)ccc1OCC(=O)N1CCOCC1	0	-1	29	10	18	-34	.	.
O=C(c1ccco1)N1CCC(c2nc3ccccc3[nH]2)CC1	2	-3	-6	1	-5	.	.	.
CN1CCN(Cc2cc(COCc3ccccc3)c3cccnc3c2O)CC1	0	28	128	11	26	.	90	i
CCCNC(=O)c1nnsc1S(=O)(=O)c1ccc(Cl)cc1	.	81*	.	1	17	4	55*	i
SMILES	GRK2 aptamer HTS	Beta2AR agonist	H9c2 TAG inh	NTR1 ag	Arrestin-AP2 inh	Lipid droplet	B2AR ag CP1	FAP fluor counter
CCCc1cc(=O)oc2c(CNc3ccc(OCC)cc3)c(O)ccc12	13	1	.	5	-5	11	.	.
CCCc1cc(Nc2cccc(OCC)c2)n2ncnc2n1	0	49*	.	1	-1	.	136	i
Cc1cc(S(=O)(=O)N2CCOCC2)ccc1OCC(=O)Nc1ccc(F)cc1	0	3	.	-2	2	7	112	i
CC(C)(C)c1cc(C(c2cccnc2)N2CCN(CCO)CC2)cc(C(C)(C)C)c1O (configuration not stated)	0	62*	.	1	30	12	57*	i
O=C(OCC(=O)N1CCCC1)c1ccccc1C(=O)c1ccccc1	0	5	-26	0	-4	.	118	i
CCCCN(C)C(=S)Nc1ccc2nc(N3CCN(CC)CC3)cc(C)c2c1	0	11	0	0	12	6	.	.
Nc1cc(N)cc(-c2nc3ccccc3o2)c1	0	43*	16	-3	-2	.	116	i
CCc1ccc(OCc2nnc(-c3ccccc3Br)o2)cc1	1	-2	-4	0	-24	.	92	i
COc1ccccc1C(=O)NC(=O)COC(=O)Cc1ccc(F)cc1	2	58*	15	0	7	.	114	i
Cc1c(N(C)S(=O)(=O)c2cc(C(=O)N3CCCC3)ccc2Cl)c(=O)n(-c2ccccc2)n1C	0	-4	-9	-1	21	2	.	.
Cc1ccc(OCc2cc(C(=O)NCc3ccc(OC(F)(F)F)cc3)no2)cn1	0	52*	.	-1	0	-7	40*	i
O=C(COC(=O)c1ccccc1C(=O)c1ccc(Cl)c([N+](=O)[O-])c1)NC1CC1	2	43*	24	-1	-5	6	68	i
Cn1c(NCc2ccccc2Cl)nc2ccccc21	6	-7	8	0	7	.	.	.
CCn1c(N2CCN(C(=S)NCC(C)C)CC2)nc2ccccc21	4	-3	.	1	-5	-22	.	.

Assay outcomes (PubChem)
